Source: the RNAGym collection of RNA variant scans (doi:10.1126/science.aae0568)
Fewer inactive variants are shown than the library holds.

B1: tRNA (parent)
chain: GUUCCGUUGGCGUAAUGGUAACGCGUCUCCCUCCUAAGGAGAAGACUGCGGGUUCGAGUCCCGUACGGAACG

Variants of: B1
Assay: yeast fitness relative to wild type (ratio to wild type); higher = fitter; tRNA-Arg(CCU), competitive growth, 37 C, YPD
Procedure, shortened: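 Changes in genotype frequencies gave Darwinian fitness relative to wild type. Frequencies were read by 100-nucleotide paired-end sequencing of gene amplicons before and after pooled Saccharomyces cerevisiae strains, carrying tRNA-Arg(CCU) gene variants at the native locus, were competed in YPD at 37°C for 24 hours in six replicates. A genotype was kept only with ≥ 100 starting reads, and estimates < 0.5 were set to 0.5.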

Row | Variant | yeast fitness
1 | C11U C46U | 1
2 | C11U C46A | 1.03
3 | C11U G48C A65G | 0.714
4 | C11U U16C C31U U54C | ≤ 0.5
5 | C11U C30U G38C A65G | 0.506
6 | C11U G18A C31U A40U U47G | ≤ 0.5
7 | C11U G44A A65C | 0.704
8 | C11U C31U U47C | 0.78
9 | C11U C31U G58C | 0.643
10 | C11U G67C | 0.792
11 | C11U G12C A21U U32A | 0.694
12 | C11U G52C A69G | ≤ 0.5
13 | C11U U19G C27U U47C A70U | ≤ 0.5
14 | C11U U16A C29A A45U | 0.605
15 | C11U C34U G48A G67U | ≤ 0.5
16 | C11U C46U A70G | 0.786
17 | C11U U13A C62U | 0.721
18 | C11U C27U C31A A42G C49G G51A | ≤ 0.5
19 | C11U C27A G52A | ≤ 0.5
20 | C11U C46A A65U | 0.682
21 | C11U U28A U54C | ≤ 0.5
22 | C11U G18A G23C C34U | ≤ 0.5
23 | C11U G56C C62U G68U | ≤ 0.5
24 | C11U C31G A57U G67U | ≤ 0.5

Row | Variant | yeast fitness
25 | C11U C33G C46A C61A | ≤ 0.5
26 | C11U U16C C27G C34G G67A | ≤ 0.5
27 | C11U G12A G44C C46U U59A | ≤ 0.5
28 | C11U C61A C62U G63C A70U | ≤ 0.5
29 | C11U U26G | 0.856
30 | C11U U26C | 0.948
31 | C11U U26A | 0.999
32 | C11U U19A A21C A42G | 0.568
33 | C11U G52A A69C | 0.865
34 | C11U G12A C61U | 0.511
35 | C11U G25A A57C C60U G67C | ≤ 0.5
36 | C11U U26G U28C G56A | ≤ 0.5
37 | C11U U19C G23A G25A A43U C55U | ≤ 0.5
38 | C11U G44C G67A | 0.638
39 | C11U U28C A40C G50C | ≤ 0.5
40 | C11U G38C U64G A70C | ≤ 0.5
41 | C11U C33A C34G | 0.526
42 | C11U C31A G51C | 0.532
43 | C11U C29A C31G | ≤ 0.5
44 | C11U C34A A57G | 0.548
45 | C11U G56A A65C | 0.732
46 | C11U G41C G68A A69C | ≤ 0.5
47 | C11U C30G G56C | ≤ 0.5
48 | C11U G63C | 0.725

Row | Variant | yeast fitness
49 | C11U G51A U59A | ≤ 0.5
50 | C11U C61U G68A | 0.615
51 | C11U C27U C31A U35C C60G A70C | ≤ 0.5
52 | C11U G44C G58A | 0.712
53 | C11U C29U A45C C60G A65C | ≤ 0.5
54 | C11U G23A C60G C62A | ≤ 0.5
55 | C11U U19A A42G | 0.56
56 | C11U U13A C30A C33A A57U | ≤ 0.5
57 | C11U G48A G51C | 0.832
58 | C11U G48A G51A | 0.724
59 | C11U U13C C30A G52A A69U | ≤ 0.5
60 | C11U G56C A57U C60U | ≤ 0.5
61 | C11U C27G C29G C49U G63C | ≤ 0.5
62 | C11U C30U A43G | ≤ 0.5
63 | C11U G41A A65U | 0.515
64 | C11U C46U G56C A69U | ≤ 0.5
65 | C11U G44A C60G U64C | ≤ 0.5
66 | C11U G51A C61G | ≤ 0.5
67 | C11U U26G U28C C49A G58C C62U | 0.527
68 | C11U C27U | 0.906
69 | C11U C27G | 0.703
70 | C11U U26G G56A | ≤ 0.5
71 | C11U G44A U53G | 0.529
72 | C11U G41C | 0.852

Row | Variant | yeast fitness
73 | C11U G48A C49A U54A | ≤ 0.5
74 | C11U U13C A14G C24A A43C G50C C60G | ≤ 0.5
75 | C11U C30A U47A C62A | 0.591
76 | C11U C27U A45C A57C | ≤ 0.5
77 | C11U C31U G51C | ≤ 0.5
78 | C11U G39C C55G | ≤ 0.5
79 | C11U G39C C55A | ≤ 0.5
80 | C11U C34A G41C A42G | ≤ 0.5
81 | C11U C29G A37C A42U A57G | ≤ 0.5
82 | C11U G17C A21U | 0.541
83 | C11U C30U G41C | ≤ 0.5
84 | C11U U13G A21G U26C C27G G48C G67A | ≤ 0.5
85 | C11U G48A G51C G68U | 0.59
86 | C11U U13A G25A | 0.716
87 | C11U U16A A36G A43G C62A | ≤ 0.5
88 | C11U G44A G63A | 0.74
89 | C11U C60G G67A | 0.549
90 | C11U G25A U59G | 0.538
91 | C11U C31G A57U | 0.533
92 | C11U U16A C24G A42C | ≤ 0.5
93 | C11U C29U G48A | 0.621
94 | C11U G48A C55A G58C | ≤ 0.5
95 | C11U C61A G67A | 0.53
96 | C11U U19A C29U C30G | ≤ 0.5

Row | Variant | yeast fitness
97 | C11U C60A | 0.631
98 | C11U C34U A43G | ≤ 0.5
99 | C11U G18A A43U | 0.533
100 | C11U C27U G52C C55G | ≤ 0.5
101 | C11U C27G C55U C66A | ≤ 0.5
102 | C11U G51A G63C A69U | ≤ 0.5
103 | C11U C46U G67C | 0.608
104 | C11U G51A | 0.727
105 | C11U G25A C66U A70C | 0.688
106 | C11U C31U A42C G44A A45U | ≤ 0.5
107 | C11U U13A A20C C22G | ≤ 0.5
108 | C11U C27A G51C G56C | ≤ 0.5
109 | C11U G58A A65G | 0.777
110 | C11U C31G C33U A37C A65U | ≤ 0.5
111 | C11U G52C C61G | ≤ 0.5
112 | C11U G56C | 0.709
113 | C11U U19A U64C | 0.664
114 | C11U C34A A36C G67C | ≤ 0.5
115 | C11U C33G C60A | ≤ 0.5
116 | C11U C29U C60G A70G | ≤ 0.5
117 | C11U G12C C46A | ≤ 0.5
118 | C11U U13C C30U | 0.769
119 | C11U C33G U54A U64A | ≤ 0.5
120 | C11U C31U U59A | ≤ 0.5

Row | Variant | yeast fitness
121 | C11U C31U C66U | 0.742
122 | C11U U28A C29U | 0.93
123 | C11U C31A A42G | 0.525
124 | C11U C34G G38C C61U | ≤ 0.5
125 | C11U G25C C34A | 0.557
126 | C11U G38A A40U G52C G68C A69G | ≤ 0.5
127 | C11U U13C A42U G63A | ≤ 0.5
128 | C11U C30G A40U U54A | ≤ 0.5
129 | C11U G25A A57U | ≤ 0.5
130 | C11U U26A C33U U53C | ≤ 0.5
131 | C11U C46U C49U G67C | ≤ 0.5
132 | C11U C27G A42C G68A | ≤ 0.5
133 | C11U C24U C49A C62A | ≤ 0.5
134 | C11U G41C A42G | 0.547
135 | C11U U26A A43U C60A A65G | 0.531
136 | C11U G12A A15C C31A G51A C66U | 0.594
137 | C11U G63C C66U | ≤ 0.5
138 | C11U U19G C33U A40G G67A | ≤ 0.5
139 | C11U C49U C61A | 0.555
140 | C11U G48A | 0.972
141 | C11U C55G C66U | ≤ 0.5
142 | C11U G48A U54C | 0.677
143 | C11U C29G A36U C66A | ≤ 0.5
144 | C11U G41A A42G A70U | ≤ 0.5

Row | Variant | yeast fitness
145 | C11U C30U C55G | 0.541
146 | C11U G17C A21C C24A G41A C46G C61A | ≤ 0.5
147 | C11U C31G C55U C61U A65G | ≤ 0.5
148 | C11U U16C C33A U53C | ≤ 0.5
149 | C11U C30G G58A | ≤ 0.5
150 | C11U C34A C61U | ≤ 0.5
151 | C11U C31G C46A U54C C61G | ≤ 0.5
152 | C11U C49U G56C C62U | ≤ 0.5
153 | C11U U28C A40C G50C A70C | ≤ 0.5
154 | C11U C24U U53A C66U | ≤ 0.5
155 | C11U G48A C62A | 0.762
156 | C11U C31U C60A | ≤ 0.5
157 | C11U C49G A57C G67U | ≤ 0.5
158 | C11U C55A G56C G67C | ≤ 0.5
159 | C11U C29U U47C G67A A70U | ≤ 0.5
160 | C11U U13A U32C C49U | ≤ 0.5
161 | C11U U16A U47C | 0.838
162 | C11U C31G A37U G51C G58A | ≤ 0.5
163 | C11U G52C C66U | ≤ 0.5
164 | C11U U13C A69C | 0.737
165 | C11U C27U U35C | 0.635
166 | C11U C29G A37C A42U | ≤ 0.5
167 | C11U G18A A40U | ≤ 0.5
